High-throughput results: PubChem BioAssay, The Scripps Research Institute Molecular Screening Center
A selection: hits, their analogues and other compounds. The true share with any hit is near 1.9%.
NS3 helicase inh – blocks Hepatitis C virus NS3 helicase unwinding. NS3 helicase DNA unwinding, Cy5 molecular beacon fluorescence. 290,000 tested, 0.56% active. AID 1800. inhibition, % at 10.9 µM;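 active = inhibition above the mean of all tested compounds plus 3 SD, set per campaign, cut at about 35% in these data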;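 note: 0% = DMSO wells and 100% = thioflavine S control wells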
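assay system = NS3 helicase fragment of HCV | buffer or medium = MOPS pH 6.5, MgCl2, DTT, Tween20, BSA | timing = 60 min unwinding reaction at 25 °C after ATP addition | signal = Cy5 beacon fluorescence read at start and 1 h | read-out basis = % inhibition of unwinding | control set = low DMSO, high thioflavine S at 110 µM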
PP1 inh – blocks human PP1-alpha phosphatase, a PP5 counter-screen | purified PP1alpha, OMFP fluorescence | inhibition, % at 6.7 µM | 320,000 tested, 0.9% active | AID 2235;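 active = inhibition above the mean inhibition of all tested compounds plus 3 SD, computed separately for each screening campaign, cut at about 15% in these data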
Target sequence (P62136 whole entry, looked up): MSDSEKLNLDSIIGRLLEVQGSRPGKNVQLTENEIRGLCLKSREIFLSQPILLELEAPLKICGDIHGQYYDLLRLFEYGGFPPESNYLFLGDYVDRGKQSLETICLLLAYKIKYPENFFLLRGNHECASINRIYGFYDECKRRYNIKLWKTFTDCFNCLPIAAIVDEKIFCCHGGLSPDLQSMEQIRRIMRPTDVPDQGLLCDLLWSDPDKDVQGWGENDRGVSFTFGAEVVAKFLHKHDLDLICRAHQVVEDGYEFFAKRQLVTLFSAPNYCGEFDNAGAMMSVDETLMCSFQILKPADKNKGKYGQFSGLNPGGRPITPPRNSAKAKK
core dimer inh – blocks dimerization of HCV core protein | TR-FRET GST/Flag-core106 dimerization, 1536-well | inhibition, % at 5 µM | 300,000 tested, 0.33% active | AID 1899;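 active = inhibition above the mean of all tested compounds plus 3 SD, set per screening campaign, cut at about 45% in these data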
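Assay system: tagged HCV core106 pair (GST and Flag); medium: KF-containing HEPES buffer, pH 7.45, DTT, CHAPS, BSA; also added: Eu donor and XL665 acceptor anti-tag antibodies; dosing: 5 µM single dose; timing: compound-protein-antibody incubation 4 h at 22.5 °C; signal: TR-FRET 671 and 617 nm emission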
EBNA-1 inh – blocks EBNA-1 binding to DNA; 300,000 tested, 0.34% active; inhibition, % at 14.8 µM; EBNA-1 DNA binding, fluorescence polarization; in the data active = inhibition above about 28%
ZTA counter – blocks Epstein-Barr virus ZTA, an EBNA-1 counter-screen; P03206; ZTA-DNA binding, fluorescence polarization; inhibition, % at 11 µM; 320,000 tested, 0.15% active; in the data active = inhibition above about 33%
Target sequence (P03206 whole entry, looked up): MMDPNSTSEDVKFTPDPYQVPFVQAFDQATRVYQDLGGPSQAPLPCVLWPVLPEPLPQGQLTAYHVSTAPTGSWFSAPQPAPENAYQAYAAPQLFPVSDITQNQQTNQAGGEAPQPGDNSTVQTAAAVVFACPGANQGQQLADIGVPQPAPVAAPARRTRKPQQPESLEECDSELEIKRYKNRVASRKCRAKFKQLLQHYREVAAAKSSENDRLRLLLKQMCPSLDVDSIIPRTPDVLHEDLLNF
ZTA inh confirm – confirmation of Epstein-Barr virus ZTA DNA binding inhibitors; shares compounds with ZTA counter; Zta-ZRE DNA binding, fluorescence polarization; inhibition, % at 11.1 µM; 320 tested, 30% active; AID 2361;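 active = mean inhibition across triplicate runs above the hit threshold derived for the original primary screen, cut at about 33% in these data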;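 note: 0% = Zta with DMSO and 100% = wells lacking Zta protein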
EBNA1 counter – blocks EBNA-1 DNA binding in ZTA counter-screen; shares compounds with ZTA counter; fluorescence polarization; inhibition, % at 14.8 µM; 320 tested, under 10 active; AID 2362; call rule not given here
PP1 confirm – confirmation of human PP1 phosphatase inhibitors; purified PP1alpha, OMFP substrate fluorescence; inhibition, % at 6.7 µM; shares compounds with PP1 inh; 1,900 tested, 52% active;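 active = mean PP1 inhibition above a set limit taken from the earlier primary screen, cut at about 15% in these data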
PP5 inh counter – inhibits human PP5 phosphatase in PP1 counter-screen. inhibition, % at 6.7 µM. 1,900 tested, 4% active. shares compounds with PP1 inh. purified PP5c, OMFP fluorescence;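 active = mean PP5 inhibition over triplicate wells above about 9.5% taken from the earlier PP1 screen, limit read from the data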
Starred values were filed as active, the others as inactive; x = no result shown; ! = not confirmed by another sample.

SMILES | NS3 helicase inh | PP1 inh | core dimer inh | EBNA-1 inh | ZTA counter | ZTA inh confirm | EBNA1 counter | others
CCN(CC)CCSc1nc2ccccc2n1Cc1ccccc1 | -27 | 1 | -7 | -8 | -11 | x | x
COc1ccc(/C=C/C(=O)O)cc1S(=O)(=O)Nc1ccc2c(c1)OCO2 | 1 | -2 | 1 | -1 | -2 | x | x
CC(=O)C1=C(O)C(=O)N(c2ccc(Br)cc2)C1c1ccc(Br)cc1 (stereo not given) | 2 | 24* | 6 | 4 | -3 | x | x | PP1 confirm=23*;PP5 inh counter=-3
COc1cc2nc(N(CCCN(C)C)C(=O)c3ccc(S(=O)(=O)N4CCc5ccccc54)cc3)sc2cc1OC | x | 6 | 4 | 2 | 50* | 56* | 8
CC1CCN(C(=O)COC(=O)c2n[nH]c(=O)c3ccccc23)CC1 | x | -1 | x | x | 36* | -1 | -7
CCc1nc(SCC(=O)Nc2nccs2)c2oc3ccccc3c2n1 | -3 | 12 | 24 | 4 | 42* | 38* | 16
CCOc1ccc(N2C(=O)/C(=C/c3ccccc3)N=C2SC)cc1 | 0 | -2 | 4 | -1 | 42* | 1 | -4
O=C1/C(=C\c2c(NCCOCCO)nc3ccccn3c2=O)SC(=S)N1Cc1ccco1 | 9 | -1 | 6 | 2 | 42* | 24 | 7
CCN(CCO)c1ccc(NC(=S)Nc2cccc(S(=O)(=O)N(C)C)c2)cc1 | 22 | 4 | -10 | 23 | 41* | 9 | 3
Cc1cccc2c1NC(C)CC2C (stereo not given) | -4 | 0 | 0 | 21 | 97* | 12 | -7
O=C(Nc1nnc(-c2cccnc2)o1)c1cccc(Cl)c1 | 1 | 8 | 3 | -10 | -13 | x | x
CCOC1(OCC)N=C(N)C2(C#N)C(c3cccc(C)c3)C12C#N (stereo not given) | -7 | -1 | 7 | 5 | 67* | -6 | -8
CCN1CCN(Cc2ccc(NC(=O)c3ccc(C)c(NC(=O)C4=NN(c5ccccc5)C(=O)C4)c3)cc2C(F)(F)F)CC1 | x | 18* | 3 | -2 | -5 | x | x | PP1 confirm=1;PP5 inh counter=-2
CCOC(=O)c1ccc2c(c1)N(CC#N)C(=O)C(C)(C)O2 | 4 | 0 | 0 | -5 | -4 | x | x
CCc1ccc(S(=O)(=O)/N=C2\C=C(Nc3ccc(C(=O)O)cc3)C(=O)c3ccccc32)cc1 | -4 | 15* | -2 | -4 | 53* | 52* | 2 | PP1 confirm=16*;PP5 inh counter=44*
CCOC(=O)N1CCN(C(=O)c2cc(COc3c(F)cccc3F)on2)CC1 | 4 | -2 | -13 | 1 | -3 | x | x
Cc1ccccc1-n1cnnc1SCC(=O)Nc1cccnc1Cl | -7 | -4 | -2 | 7 | -6 | x | x
Cn1nc(-c2ccccn2)nc2c(=O)n(C)c(=O)nc1-2 | 1 | 41* | 31 | 7 | 73* | 69* | -4
O=C1/C(=C/c2cccs2)SC(=S)N1NS(=O)(=O)c1ccccc1 | 8 | 0 | 4 | 4 | 3 | x | x
COc1ccccc1C1CC(=O)Nc2cc(C)c(C)cc21 (stereo not given) | 2 | -1 | -8 | -13 | -4 | x | x
CC1CCCC(NC(=O)C2CCN(S(=O)(=O)c3cnc[nH]3)CC2)C1C (stereo not given) | 3 | -1 | -2 | -1 | 14 | x | x
CCCCn1c(N)c(N(CCOC)C(=O)C2CCN(c3ncnc4sc(C)c(C)c34)CC2)c(=O)[nH]c1=O | x | -2 | 3 | 14 | 11 | x | x
Cc1cc(C)nc(NC(=O)NS(=O)(=O)Nc2ccc(Br)cn2)n1 | -3 | -5 | 1 | 15 | 33* | -6 | -3
CC(C)(Oc1ccc(Cl)cc1)C(=O)NCC1CCCO1 (stereo not given) | x | -4 | 1 | 3 | 0 | x | x
COc1ccccc1NC(=O)CSc1ccc(-c2ccco2)nn1 | 24 | -4 | 17 | 9 | -2 | x | x
SMILES | NS3 helicase inh | PP1 inh | core dimer inh | EBNA-1 inh | ZTA counter | ZTA inh confirm | EBNA1 counter | others
CCCCn1c(N)c(N(CCOC)C(=O)CCCc2nc3ccccc3c(=O)[nH]2)c(=O)[nH]c1=O | x | -5 | -3 | 2 | 136* | 3 | 1
CCc1nnc(NC(=O)CN2CCN(Cc3ccc(C)cc3)CC2)s1 | 6 | -3 | 8 | -10 | 0 | x | x
CC1=CC2=NC(=O)CC(C)(C(=O)N(CC(=O)NC3CCCC3)Cc3ccccc3)N2C=C1 (stereo not given) | 6 | -4 | 1 | -3 | -8 | x | x
O=C(Nc1csnn1)c1csnn1 | 1 | 8 | 3 | -22 | 49* | -1 | -1
Cc1ccc(-c2nn3c(C)nnc3s2)cc1NC(=O)c1ccc(Br)o1 | 8 | 1 | 1 | -6 | -13 | x | x
COc1ccc(NS(=O)(=O)c2ccc3c(c2)[C@H]2C=CC[C@H]2[C@@H](c2ccc(C(=O)O)cc2)N3)cc1 | -4 | 19* | 23 | 9 | 35* | 48* | 7 | PP1 confirm=6;PP5 inh counter=-2
O=C(COc1ccc(/C=N/NC(=O)c2ccc(O)cc2)cc1)Nc1cccc([N+](=O)[O-])c1 | 4 | 27* | 6 | 11 | 18 | x | x | PP1 confirm=26*;PP5 inh counter=-2
Nc1nc(Nc2ccccc2)nc(NCc2ccco2)c1[N+](=O)[O-] | -96 | 5 | 4 | -1 | 7 | x | x
c1ccc2cc(OCCCn3ccnc3)ccc2c1 | -2 | 1 | 0 | 1 | 14 | x | x
O=C(CCS(=O)(=O)c1ccc(F)cc1)Nc1nc(-c2ccccn2)cs1 | 7 | 21* | -1 | -3 | -2 | x | x | PP1 confirm=44*;PP5 inh counter=-1
CCOc1ccc(NC(=NCc2ccc3c(c2)OCO3)SC2CC(=O)N(c3ccc(C(=O)O)cc3)C2=O)cc1 (stereo not given) | -1 | 19* | 24 | 12 | 9 | x | x | PP1 confirm=8;PP5 inh counter=6
CC1(c2ccc(Cl)cc2)NC(=O)N(CC(=O)Nc2ccc(N3CCCCC3)cc2)C1=O (stereo not given) | x | 39* | -3 | -5 | 13 | x | x | PP1 confirm=4;PP5 inh counter=-2
Cc1ccc(NC(=O)CC2SC(=O)N(c3ccccc3)C2=O)cc1 (stereo not given) | 33 | 5 | 0 | -14 | 2 | x | x
CN1CCN(S(=O)(=O)c2cccc(C(=O)Oc3ccccc3Cl)c2)CC1 | -33 | 5 | 2 | 4 | 12 | x | x
O=C(COC(=O)c1ccc(Br)cc1)NC(=O)NCc1ccccc1 | x | 3 | x | x | -11 | x | x
CCCCc1ccc(NC(=O)OC)cc1 | -11 | 0 | -1 | 2 | 166* | 0 | 3
CC(=O)N1CCc2[nH]c3ccccc3c2C1 | 0 | -7 | 3 | -12 | -7 | x | x
S=c1[nH]nc(-c2cc(-c3ccccc3)n[nH]2)n1/N=C/c1c(Cl)cccc1Cl | -2 | 18* | 6 | -5 | 13 | x | x | PP1 confirm=27*;PP5 inh counter=-2
O=C(Nc1ccc(S(=O)(=O)Nc2nccs2)cc1)c1nn(-c2ccc(F)cc2)ccc1=O | 9 | 2 | 32 | -12 | -1 | x | x
